Measured values as given in paper PMC6644768 (ACS Omega, 2018).

Columns and labels:
Type in all cases: cell-based
[1] = tested on: MCF 10A cells; test: IC50 determination, sulforhodamine B assay, MCF 10A; conditions: one cell cycle
How it was run: (§1)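 Sulforhodamine B proliferation assay as run for A549, but with cells exposed to test compound for one cell cycle. Read-out: TCA fixation, dye binding, Tris solubilization, absorbance at 520 nm. IC50 fitted by nonlinear regression; each cell line determined three times independently. Culture media: HeLa and MCF-7 in Eagle's MEM; L929 and B16F10 in DMEM; MCF 10A in DMEM/F12K with 10% FBS, EGF, hydrocortisone and insulin.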

[2] = tested on: ROS in HeLa cells; test: Intracellular ROS by DCFDA dye; conditions: 6 h, control 2.4 ± 0.1
[3] = tested on: HeLa cells; test: Mitotic index by Hoechst 33258 staining; conditions: 20 nM; control 3 ± 0.6
How it was run: (§2)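 HeLa cells exposed to 75 and 200 nM test compound or 20 nM reference agent for 12 h. Cells immunostained for phospho-histone H3 (Ser10), with DNA counterstained by Hoechst 33258. Mitotic index scored either from DNA morphology or as phospho-H3-positive cells. Experiment performed three times; error given as standard deviation.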

[4] = tested on: A549 cells; test: IC50 determination, sulforhodamine B assay, A549; conditions: A549 cell line, 24 h
How it was run: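 A549 cells (F-12K medium, 10% FBS) plated at 10 000 cells/well and grown 24 h, then exposed to a range of test compound concentrations for 24 h. Sulforhodamine B read-out: fixation in 50% TCA for 1 h at 4 °C, then 0.4% dye in 1% acetic acid for 1 h, 1% acetic acid washes, and solubilization in 10 mM Tris pH 10.0. Absorbance read at 520 nm. IC50 from nonlinear regression, three independent determinations.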

[5] = tested on: HeLa cells; test: Mitotic index by phospho-histone H3 staining; conditions: 20 nM; control 3 ± 0.2
How it was run: as §2

[6] = tested on: HeLa cells; test: PI staining of dead cells; conditions: 20 nM, 24 h; control 6%
How it was run: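 HeLa cells on coverslips (2.5 × 10^4 cells/well, 24 h) given vehicle (0.1% DMSO), 75 or 200 nM test compound, or 20 nM reference agent for 24 h. Plates centrifuged at 2500 rpm for 15 min and washed in PBS. Cells stained with propidium iodide for 15 min at room temperature in the dark and imaged. PI-positive cells counted as a percentage. Two independent sets.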

[7] = tested on: MCF-7 cells; test: IC50 determination, sulforhodamine B assay, MCF-7; conditions: MCF-7, one cell cycle
How it was run: as §1

[8] = tested on: A549 cells; test: Scratch wound healing assay; conditions: 100 nM
[9] = tested on: tubulin in HeLa cells; test: Soluble and polymeric tubulin in cells by western blot; conditions: 25 nM, control 2.1 ± 0.4

In the case of `COc1ccc(/C=C\c2cc(OC)c(OC)c(OC)c2)cc1O` [CA-4, combretastatin A-4], the IC50 [1] is reported as 144 ± 31 nM, the “fluorescence intensity of DCFDA per cell” value ([2]; 20 nM) is reported as 3.6 ± 0.4 and the “mitotic index, Hoechst staining” value [3] is reported as 40 ± 1.2. The IC50 [4] was 112 ± 7 nM, the “mitotic index, phospho-histone staining (percentage of mitotic cells)” value [5] was 38 ± 0.3% and the PI-stained positive cells [6] was 87%. For the same compound, the IC50 [7] was 18 ± 3 nM, the “inhibition of migration of A549 cells” value ([8]; 10 h) was 77 ± 5% and the rate of migration ([8]; vehicle 3 ± 0.7) was 0.4 ± 0.2 μm/h.

In the case of `CC[C@]1(O)C[C@@H]2CN(CCc3c([nH]c4ccccc34)[C@@](C(=O)OC)(c3cc4c(cc3OC)N(C)[C@H]3[C@@](O)(C(=O)OC)[C@H](OC(C)=O)[C@]5(CC)C=CCN6CC[C@]43[C@@H]65)C2)C1` [vinblastine], the “ratio of polymeric to soluble tubulin” value [9] is reported as 1.4 ± 0.9.

`OO` [Compound H2O2, H2O2] was tested, and the “fluorescence intensity of DCFDA per cell” value ([2]; 100 μM) was 4.5 ± 0.2.
